According to BindingDB's records for doi:10.1021/jm020875j (Boehringer Ingelheim Pharma, 2002):

Biological target: Sodium channel protein type 1/2/3 subunit alpha (Rattus norvegicus, UniProt P04774+P04775+P08104)
Assay: Displacement of [3H]BTX from sodium channel of rat cerebral cortex synaptosomes
Method in brief: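 Synaptosomal membranes from rat cerebral cortex incubated 1 h at 37 °C with 1 nmol/L [3H]BTX-B in choline Cl/HEPES-Tris buffer pH 7.4 containing glucose, KCl and MgSO4, plus scorpion venom. Nonspecific binding defined with 100 μmol/L aconitine. Stopped by vacuum filtration through glass fiber and two buffer washes.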

Structure (SMILES)	Ki
CN(c1nc2ccccc2s1)C1CCN(C[C@H](O)COc2ccc(F)c(F)c2)CC1	0.203 µM
Cc1cccc(C)c1OC[C@@H](C)N	22.7 µM
C[C@@H](CN1CCC2(C)c3ccc(O)cc3C[C@@H]1C2(C)C)Oc1ccccc1	0.149 µM
COC(C)CN1CCC2(C)c3ccc(O)cc3C[C@@H]1C2(C)C (some centres undefined)	> 10 µM
CO[C@@H](C)CN1CCC2(C)c3cccc(O)c3C[C@H]1C2(C)C	10 µM
C[C@H](CN1CCC2(C)c3ccc(O)cc3C[C@H]1C2(C)C)Oc1ccccc1	0.864 µM
CO[C@H](C)CN1CCC2(C)c3cccc(O)c3C[C@@H]1C2(C)C	3.31 µM
CO[C@@H](C)CN1CCC2(C)c3ccccc3C[C@@H]1C2(C)C	4.7 µM
C[C@@H](CN1CCC2(C)c3ccc(O)cc3C[C@@H]1C2(C)C)OCc1ccccc1	0.312 µM
CC1[C@H]2Cc3c(O)cccc3C1(C)CCN2C[C@H](C)OCc1ccccc1 (some centres undefined)	0.054 µM
C[C@H](CN1CCC2(C)c3ccc(O)cc3C[C@H]1C2(C)C)OCc1ccccc1	1.23 µM
C[C@@H](CN1CCC2(C)c3ccc(O)cc3C[C@H]1C2(C)C)Oc1ccccc1	1.53 µM
C[C@H](CN1CCC2(C)c3cccc(O)c3C[C@@H]1C2(C)C)OCC1CCCCC1	0.241 µM
CC12CCN(CCc3ccccc3)[C@H](Cc3cc(O)ccc31)C2(C)C	1.06 µM
C[C@@H](CN1CCC2(C)c3cccc(O)c3C[C@@H]1C2(C)C)OCC1CCCCC1	0.208 µM
CC(CN1CCC2(C)C[C@@H]1Cc1c(O)cccc12)OCc1ccccc1 (some centres undefined)	0.047 µM
CC1[C@H]2Cc3c(O)cccc3C1(C)CCN2C[C@@H](C)OCc1ccccc1 (some centres undefined)	0.153 µM
COC(C)CN1CCC2(C)c3cc(O)ccc3C[C@@H]1C2(C)C (some centres undefined)	6.01 µM
C[C@@H](CN1CCC2(C)c3ccc(O)cc3C[C@H]1C2(C)C)OCc1ccccc1	1.87 µM
C[C@H](CN1CCC2(C)c3cccc(O)c3C[C@H]1C2(C)C)OCc1ccccc1	1.49 µM
C[C@@H](CN1CCC2(C)c3cccc(O)c3C[C@H]1C2(C)C)OCc1ccccc1	1.33 µM
C[C@H](CN1CCC2(C)c3ccc(O)cc3C[C@@H]1C2(C)C)Oc1ccccc1	0.662 µM
CC12CCN(CCc3ccccc3)[C@@H](Cc3cc(O)ccc31)C2(C)C	1.29 µM
CO[C@@H](C)CN1CCC2(C)c3cccc(O)c3C[C@@H]1C2(C)C	0.783 µM
COC(C)CN1CCC2(C)c3c(O)cccc3C[C@@H]1C2(C)C (some centres undefined)	8.99 µM
CO[C@H](C)CN1CCC2(C)c3cccc(O)c3C[C@H]1C2(C)C	10 µM
C[C@H](CN1CCC2(C)c3ccc(O)cc3C[C@@H]1C2(C)C)OCc1ccccc1	0.382 µM
COc1ccc2c(c1)[C@]13CCCC[C@@H]1[C@H](C2)N(C)CC3 [DEXTROMETHORPHAN]	4.8 µM
Cc1ccc(-c2nc(C)c(CN3CCN(C(c4ccccc4)c4ccccc4)CC3)[nH]2)cc1 [Lifarizine]	0.259 µM
